Values after ≈ are worked out from the molar mass of the structure shown.
What was measured:
[1] = system: Mycobacterium tuberculosis; experiment: Antimycobacterial activity against Mycobacterium tuberculosis H37Rv ATCC 27294 after 28 days by two fold serial dilution method; assay type: functional; conditions: H37Rv ATCC 27294, 672 h
Procedure, shortened: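 M. tuberculosis H37Rv (ATCC 27294) in vitro; MIC taken as the lowest concentration in µg/mL giving 99% growth inhibition. Determined in triplicate at pH 7.4, with standard drugs (INH, R, E, Z, Cfx) run alongside.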

[2] = Selectivity index, ratio of cytotoxicity against HEK293T cells to MIC for Mycobacterium tuberculosis H37Rv ATCC 27294; assay type: toxicity, cell-based, HEK-293T; conditions: human, read-out: Selectivity Index
Procedure, shortened: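 HEK-293T human embryonic kidney cells were exposed to 50 µg/mL and read by MTT as % inhibition. The index relates this cytotoxicity to the MIC against M. tuberculosis H37Rv ATCC 27294, defined as 99% growth inhibition.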

[3] = system: Staphylococcus aureus; experiment: Antibacterial activity against Staphylococcus aureus NRS70 after 16 to 20 hrs by two-fold serial dilution method; assay type: functional
[4] = system: Mycobacterium tuberculosis; experiment: Antimycobacterial activity against Mycobacterium tuberculosis H37Rv ATCC 27294 after 7 days by Alamar blue assay; assay type: functional; conditions: H37Rv ATCC 27294, 168 h
[5] = Selectivity index, ratio of CC50 for African green monkey Vero cells to IC90 for Mycobacterium tuberculosis H37Rv ATCC 27294; assay type: toxicity, cell-based; conditions: read-out: Selectivity Index

Row | Structure (SMILES) | MIC99 [1] | selectivity ratio [2] | also measured
1 | COc1ccc(-n2c(/C=C/c3ccco3)nc3ccccc3c2=O)cc1 | 6.25 µg/mL (≈ 18.1 µM) | < 8 | 
2 | CSc1ccc(-n2c(/C=C/c3ccccc3)nc3ccccc3c2=O)cc1 | 0.78 µg/mL (≈ 2.11 µM) | > 64 | 
3 | COc1cc(-n2c(/C=C/c3cccs3)nc3ccccc3c2=O)cc(OC)c1OC | 6.25 µg/mL (≈ 14.9 µM) | < 8 | 
4 | N#Cc1ccc(/C=C/c2nc3ccccc3c(=O)n2-c2cccc(C(=O)O)c2)cc1 |  |  | MIC [3]: 2 µg/mL (≈ 5.08 µM)
5 | O=c1c2ccccc2nc(/C=C/c2c(O)cccc2O)n1-c1ccccc1 | 6.25 µg/mL (≈ 17.5 µM) | > 8 | 
6 | O=c1c2ccccc2nc(/C=C/c2ccc(F)cc2)n1-c1ccc(F)cc1 | > 25 µg/mL |  | 
7 | O=c1c2ccccc2nc(/C=C/c2ccc(OCc3ccccc3)cc2)n1-c1ccccc1 | 12.5 µg/mL (≈ 29 µM) |  | 
8 | NC(=O)c1cnccn1 [PYRAZINAMIDE] | 6.25 µg/mL (≈ 50.8 µM) |  | 
9 | O=c1c2ccccc2nc(/C=C/c2ccc([N+](=O)[O-])o2)n1-c1cccc(O)c1 |  |  | IC90 [4]: 1.02 µg/mL (≈ 2.72 µM); selectivity ratio [5]: > 14.7
10 | O=c1c2ccccc2nc(/C=C/c2ccc(Cl)cc2)n1-c1ccc(F)cc1 | 12.5 µg/mL (≈ 33.2 µM) |  | 
11 | CSc1ccc(-n2c(/C=C/c3ccc(Cl)cc3)nc3ccccc3c2=O)cc1 | 12.5 µg/mL (≈ 30.9 µM) |  | 
12 | CSc1ccc(-n2c(/C=C/c3ccc(F)cc3)nc3ccccc3c2=O)cc1 | 12.5 µg/mL (≈ 32.2 µM) |  | 
13 | COc1ccc(/C=C/c2nc3ccccc3c(=O)n2-c2cc(OC)c(OC)c(OC)c2)cc1 | 12.5 µg/mL (≈ 28.1 µM) |  | 
14 | O=c1c2ccccc2nc(/C=C/c2ccc(F)cc2)n1-c1ccc(Br)cc1 | 6.25 µg/mL (≈ 14.8 µM) |  | 
15 | O=c1c2ccccc2nc(/C=C/c2ccc(Cl)cc2)n1-c1ccc(Cl)cc1 | > 25 µg/mL |  | 
16 | Cc1ccc(-n2c(/C=C/c3ccccc3)nc3ccccc3c2=O)cc1 | > 25 µg/mL |  | 
17 | COc1ccc(/C=C/c2nc3ccccc3c(=O)n2-c2ccc(SC)cc2)cc1 | > 25 µg/mL |  | 
18 | Cc1ccc(/C=C/c2nc3ccccc3c(=O)n2-c2ccc(C)cc2)cc1 | 3.12 µg/mL (≈ 8.87 µM) | > 16 | 
19 | COc1cc(/C=C/c2nc3ccccc3c(=O)n2-c2ccccc2)cc(OC)c1OC | 0.78 µg/mL (≈ 1.88 µM) | > 64 | 
20 | Cc1ccc(-n2c(/C=C/c3ccc(Cl)cc3)nc3ccccc3c2=O)cc1 | 25 µg/mL (≈ 67.1 µM) |  | 
21 | COc1ccc(/C=C/c2nc3ccccc3c(=O)n2-c2ccc(C)cc2)cc1 | 12.5 µg/mL (≈ 33.9 µM) |  | 
22 | Cc1ccc(/C=C/c2nc3ccccc3c(=O)n2-c2ccc(F)cc2)cc1 | 6.25 µg/mL (≈ 17.5 µM) | > 8 | 
23 | CC[C@@H](CO)NCCN[C@@H](CC)CO [ETHAMBUTOL] | 1.56 µg/mL (≈ 7.64 µM) |  | 
24 | CSc1ccc(-n2c(/C=C/c3cccs3)nc3ccccc3c2=O)cc1 | 6.25 µg/mL (≈ 16.6 µM) | > 8 | 
25 | O=c1c2ccccc2nc(/C=C/c2ccc(F)cc2)n1-c1ccccc1 | 25 µg/mL (≈ 73 µM) |  | 
26 | COc1cc(/C=C/c2nc3ccccc3c(=O)n2-c2ccc(SC)cc2)cc(OC)c1OC | > 25 µg/mL |  | 
27 | CSc1ccc(-n2c(/C=C/c3ccc(OC(C)=O)cc3)nc3ccccc3c2=O)cc1 | 6.25 µg/mL (≈ 14.6 µM) |  | 

Row | Structure (SMILES) | MIC99 [1] | selectivity ratio [2] | also measured
28 | O=c1c2ccccc2nc(/C=C/c2ccc([N+](=O)[O-])o2)n1CCCO |  |  | IC90 [4]: < 0.1 µg/mL; selectivity ratio [5]: > 150
29 | O=c1c2ccccc2nc(/C=C/c2ccc(F)cc2)n1-c1ccc(Cl)cc1 | 6.25 µg/mL (≈ 16.6 µM) | > 8 | 
30 | COc1cc(-n2c(/C=C/c3ccc(Cl)cc3)nc3ccccc3c2=O)cc(OC)c1OC | 3.12 µg/mL (≈ 6.96 µM) | > 16 | 
31 | O=c1c2ccccc2nc(/C=C/c2ccccc2)n1-c1ccc(F)cc1 | 25 µg/mL (≈ 73 µM) |  | 
32 | O=c1c2ccccc2nc(/C=C/c2ccccc2)n1-c1ccccc1 | 3.12 µg/mL (≈ 9.63 µM) | > 16 | 
33 | O=c1c2ccccc2nc(/C=C/c2cccs2)n1-c1ccccc1 | 3.12 µg/mL (≈ 9.46 µM) | < 16 | 
34 | O=c1c2ccccc2nc(/C=C/c2ccco2)n1-c1ccccc1 | 12.5 µg/mL (≈ 39.8 µM) |  | 
35 | COc1ccc(-n2c(/C=C/c3ccc(Cl)cc3)nc3ccccc3c2=O)cc1 | 3.12 µg/mL (≈ 8.04 µM) | < 16 | 
36 | COc1cc(-n2c(/C=C/c3ccco3)nc3ccccc3c2=O)cc(OC)c1OC | 3.12 µg/mL (≈ 7.73 µM) | > 16 | 
37 | O=c1c2ccccc2nc(/C=C/c2ccccc2)n1-c1ccc(Cl)cc1 | 12.5 µg/mL (≈ 34.8 µM) |  | 
38 | COc1cc(-n2c(/C=C/c3ccccc3)nc3ccccc3c2=O)cc(OC)c1OC | 0.78 µg/mL (≈ 1.88 µM) | > 64 | 
39 | O=c1c2ccccc2nc(/C=C/c2ccccc2)n1-c1ccc(Br)cc1 | 6.25 µg/mL (≈ 15.5 µM) | > 8 | 
40 | COc1ccc(-n2c(/C=C/c3ccccc3)nc3ccccc3c2=O)cc1 | 1.56 µg/mL (≈ 4.4 µM) | > 32 | 
41 | NNC(=O)c1ccncc1 [ISONIAZID] | 0.098 µg/mL (≈ 0.715 µM) |  | 
42 | O=c1c2ccccc2nc(/C=C/c2ccc(Cl)cc2)n1-c1ccccc1 | 12.5 µg/mL (≈ 34.8 µM) |  | 
43 | CO[C@H]1/C=C/O[C@@]2(C)Oc3c(C)c(O)c4c(O)c(c(/C=N/N5CCN(C)CC5)c(O)c4c3C2=O)NC(=O)/C(C)=C\C=C\[C@H](C)[C@H](O)[C@@H](C)[C@@H](O)[C@@H](C)[C@H](OC(C)=O)[C@@H]1C [RIFAMPIN] | 0.197 µg/mL (≈ 0.239 µM) |  | 
44 | COc1ccc(-n2c(/C=C/c3cccs3)nc3ccccc3c2=O)cc1 | 1.56 µg/mL (≈ 4.33 µM) | > 32 | 
45 | CSc1ccc(-n2c(/C=C/c3ccc(N(C)C)cc3)nc3ccccc3c2=O)cc1 | 12.5 µg/mL (≈ 30.2 µM) |  | 
46 | COc1cc(-n2c(/C=C/c3ccc(SC)cc3)nc3ccccc3c2=O)cc(OC)c1OC | 0.4 µg/mL (≈ 0.869 µM) | > 125 | 
47 | COc1cc(-n2c(/C=C/c3ccc(F)cc3)nc3ccccc3c2=O)cc(OC)c1OC | 6.25 µg/mL (≈ 14.5 µM) | > 8 | 
48 | CSc1ccc(/C=C/c2nc3ccccc3c(=O)n2-c2ccccc2)cc1 | 3.12 µg/mL (≈ 8.44 µM) | < 16 | 
49 | COc1ccc(/C=C/c2nc3ccccc3c(=O)n2-c2ccc(OC)cc2)cc1 | 1.56 µg/mL (≈ 4.06 µM) | > 32 | 
50 | CSc1ccc(-n2c(/C=C/c3ccco3)nc3ccccc3c2=O)cc1 | 6.25 µg/mL (≈ 17.3 µM) | > 8 | 
51 | O=c1c2ccccc2nc(/C=C/c2ccc(Cl)cc2)n1-c1ccc(Cc2ccccc2)cc1 | 3.12 µg/mL (≈ 6.96 µM) |  | 
52 | COc1ccc(/C=C/c2nc3ccccc3c(=O)n2-c2ccccc2)cc1 | 12.5 µg/mL (≈ 35.3 µM) |  | 
53 | Cc1ccc(-n2c(/C=C/c3ccc(F)cc3)nc3ccccc3c2=O)cc1 | > 25 µg/mL |  | 

From ChEMBL document CHEMBL3804827, “Synthesis, biological evaluation and structure-activity relationship of 2-styrylquinazolones as anti-tubercular agents” (Bioorg Med Chem Lett, 2016)
